Measured values taken from publication PMC7508885 (SLAS discovery : advancing life sciences R & D, 2020).

What was measured:
P. aeruginosa TyrRS-S [1] = target: T1, P. aeruginosa TyrRS-S (Pseudomonas aeruginosa, UniProt Q9HWP3); experiment: ATP:PPi exchange reaction; assay type: biochemical; details: other substrate (Tyr or ATP) held at 2 mM; enzyme 0.4 μM
P. aeruginosa TyrRS-Z [2] = target: T2, P. aeruginosa TyrRS-Z (Pseudomonas aeruginosa, UniProt Q9I5Q3); experiment: ATP:PPi exchange reaction; assay type: biochemical; details: other substrate (Tyr or ATP) held at 2 mM; enzyme 0.4 μM
T2 sequence (Q9I5Q3 whole entry): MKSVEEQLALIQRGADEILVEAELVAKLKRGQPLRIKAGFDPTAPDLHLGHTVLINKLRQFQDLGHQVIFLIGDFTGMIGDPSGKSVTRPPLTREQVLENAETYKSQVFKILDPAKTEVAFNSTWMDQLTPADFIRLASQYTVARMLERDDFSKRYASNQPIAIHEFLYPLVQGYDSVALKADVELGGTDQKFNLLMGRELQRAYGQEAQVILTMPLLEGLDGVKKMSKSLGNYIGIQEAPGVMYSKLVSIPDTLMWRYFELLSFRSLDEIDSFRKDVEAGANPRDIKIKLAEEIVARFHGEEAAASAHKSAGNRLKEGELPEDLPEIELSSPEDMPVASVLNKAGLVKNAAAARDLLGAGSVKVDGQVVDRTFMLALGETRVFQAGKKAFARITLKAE

[3] = system: Moraxella catarrhalis (ATCC 25238); experiment: Broth microdilution MIC testing; assay type: cell-based; details: Gram-negative M. catarrhalis
In short: (§1)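 Broth microdilution MIC testing following CLSI guideline M7-A7, run against a 10-strain bacterial panel that included E. coli and P. aeruginosa efflux-pump mutants and a hypersensitive P. aeruginosa strain.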

[4] = system: Haemophilus influenzae (ATCC 49766); experiment: Broth microdilution MIC testing; assay type: cell-based; details: Gram-negative respiratory pathogen H. influenzae
In short: as §1

[5] = system: human embryonic kidney 293 cells (HEK293); experiment: In vitro cytotoxicity test; assay type: cell-based; details: 25-400 μg/mL, 24 h, triplicate
P. aeruginosa TyrRS-S [6] = target: T1, P. aeruginosa TyrRS-S; experiment: SPA-based tRNA aminoacylation assay; assay type: biochemical
P. aeruginosa TyrRS-S [7] = target: T1, P. aeruginosa TyrRS-S; experiment: Binding mode assay; assay type: biochemical; details: for shift in the IC50 with increasing ATP concentration (competition with ATP): ATP 25-1000 μM, Tyr held constant; for shift in the IC50 with increasing ATP concentration (competition with ATP) / shift in the IC50 with increasing Tyr concentration (competition with Tyr): TyrRS-S 0.05 μM; for shift in the IC50 with increasing Tyr concentration (competition with Tyr): Tyr 25-300 μM, ATP held at 2.5 mM
P. aeruginosa TyrRS-Z [8] = target: T2, P. aeruginosa TyrRS-Z; experiment: SPA-based tRNA aminoacylation assay; assay type: biochemical
HEK-293 cell line = details: quantitative high-throughput screening; ref PubChem CID 53183345; cited from earlier work
NIH-3T3 cell line = details: quantitative high-throughput screening; ref PubChem CID 53183345; cited from earlier work
S. aureus TyrRS = details: cited from earlier work
TyrRS = details: cited from earlier work
LysRS = details: cited from earlier work
eukaryotic LysRS = details: cited from earlier work

T1 sequence (Q9HWP3 whole entry): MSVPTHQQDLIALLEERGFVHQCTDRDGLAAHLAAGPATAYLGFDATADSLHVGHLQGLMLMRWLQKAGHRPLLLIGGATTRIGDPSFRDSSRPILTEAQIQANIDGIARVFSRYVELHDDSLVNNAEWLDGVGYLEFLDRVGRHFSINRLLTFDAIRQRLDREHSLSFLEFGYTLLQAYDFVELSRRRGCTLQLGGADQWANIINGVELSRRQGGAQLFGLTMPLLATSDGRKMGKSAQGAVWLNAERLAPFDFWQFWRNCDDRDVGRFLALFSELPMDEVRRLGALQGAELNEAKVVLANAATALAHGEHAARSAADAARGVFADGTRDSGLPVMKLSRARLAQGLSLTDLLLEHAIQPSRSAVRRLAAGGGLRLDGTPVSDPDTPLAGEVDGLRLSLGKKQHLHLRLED

| SMILES | inhibition of cultures (MIC testing) [3] | toxicity to human cell cultures [5] | shift in the IC50 with increasing ATP concentration (competition with ATP) (P. aeruginosa TyrRS-S [7]) | shift in the IC50 with increasing Tyr concentration (competition with Tyr) (P. aeruginosa TyrRS-S [7]) | effect on TyrRS (TyrRS) | also measured |
| --- | --- | --- | --- | --- | --- | --- |
| Nc1ncnc2c1ncn2[C@@H]1O[C@H](COP(=O)(O)OP(=O)(O)OP(=O)(O)O)[C@@H](O)[C@H]1O [ATP] | – | – | – | – | – | kcat^obs for interaction with TyrRS-S (P. aeruginosa TyrRS-S [1]): 1.0 s⁻¹; kcat^obs for interaction with TyrRS-Z (P. aeruginosa TyrRS-Z [2]): 3.8 s⁻¹ |
| O=C1Nc2ccccc2Oc2cc(N3CCc4ccccc4C3)c(S(=O)(=O)N3CCCCC3)cc21 [BCD37H06, 3-(3,4-dihydroisoquinolin-2(1H)-yl)-2-(piperidin-1-ylsulfonyl) dibenzo[b,f][1,4]oxazepin-11(10H)-one] | inhibited | failed to exhibit toxic effects at any concentrations tested | no shift in the IC50 | no shift in the IC50 | – | effectiveness against cultures (MIC testing) [4]: effective; IC50 (P. aeruginosa TyrRS-S [6]): 24 µM |
| CC(=O)N1CCc2cc(Br)c(S(=O)(=O)NCCN3CCCCC3C)cc21 (stereo not shown) [BCD38C11, 1-acetyl-5-bromo-N-[2-(2-methylpiperidin-1-yl)ethyl]indoline-6-sulfonamide] | inhibited | failed to exhibit toxic effects at any concentrations tested | increased with increasing ATP concentrations | no change in the IC50 values | – | IC50 (P. aeruginosa TyrRS-Z [8]): 241 µM; IC50 (P. aeruginosa TyrRS-S [6]): 71 µM; Ki (P. aeruginosa TyrRS-S [7]): 5.28 µM |
| Cc1ccc(N2CN(CC(=O)Nc3cccc(Cl)c3)S(=O)(=O)c3cccnc32)cc1 [BCD49D09, N1-(3-chlorophenyl)-2-[4-(4-methylphenyl)-1,1-dioxo-3,4-dihydro-1λ6-pyrido[2,3-e][1,2,4]thiadiazin-2(1H)-yl] acetamide] | inhibited | failed to exhibit toxic effects at any concentrations tested | increased with increasing ATP concentrations | no change in the IC50 values | – | – |
| O=C(c1ccccc1)N1CCCn2cc(-c3ccc4c(c3)OCO4)nc21 [BCD54B04, [2-(1,3-benzodioxol-5-yl)-6,7-dihydroimidazo[1,2-a]pyrimidin-8(5H)-yl](phenyl) methanone] | inhibited | failed to exhibit toxic effects at any concentrations tested | no shift in the IC50 | no shift in the IC50 | – | effectiveness against cultures (MIC testing) [4]: effective; IC50 (P. aeruginosa TyrRS-S [6]): 50 µM; toxicity in HEK-293 cell line (HEK-293 cell line): nontoxic; toxicity in NIH-3T3 cell line (NIH-3T3 cell line): nontoxic |
| N[C@@H](Cc1ccc(O)cc1)C(=O)NC(C(=O)O)[C@H]1[C@H](O)[C@]2(O)CO[C@@H]([C@@H]2O)N1O (stereo partly shown) [SB-219383] | – | – | – | – | – | IC50 against S. aureus TyrRS (S. aureus TyrRS): low nanomolar range |
| COc1ccc(-c2cc(=O)c3c(O)cc(O)cc3o2)cc1 [acacetin] | – | – | – | – | inhibitory effects | – |
| C=CC1=C(C)/C(=C/c2[nH]c(Cc3[nH]c(/C=C4\NC(=O)C(C)=C4C=C)c(C)c3CCC(=O)O)c(CCC(=O)O)c2C)NC1=O [bilirubin] | – | – | – | – | – | inhibition of LysRS (LysRS): specific inhibitor of ATP binding |
| O=c1cc(-c2ccccc2)oc2cc(O)cc(O)c12 [chrysin] | – | – | – | – | inhibitory effects | – |
| C[C@H]1CCC[C@H](C[C@H]2Cc3cc(O)cc(O)c3C(=O)O2)O1 [cladosporin] | – | – | – | – | – | inhibition of eukaryotic LysRS (eukaryotic LysRS): potent ATP competitive inhibitor |
| O=C(O[C@@H]1Cc2c(O)cc(O)cc2O[C@@H]1c1cc(O)c(O)c(O)c1)c1cc(O)c(O)c(O)c1 [epigallocatechin, gallate] | – | – | – | – | inhibitory effects | – |
| COc1ccc(-c2oc3cc(O)cc(O)c3c(=O)c2O)cc1 [kaempferide] | – | – | – | – | inhibitory effects | – |
